In ChEMBL document CHEMBL1144116, “Tanikolide, a toxic and antifungal lactone from the marine cyanobacterium Lyngbya majuscula” (J Nat Prod, 1999):
Converted amounts (≈) assume the structure as drawn. The source made the active and inactive calls. The rule behind the calls is not given here.

What was measured:
[1] = tested on: Bacillus subtilis; assay: Antibacterial activity against Bacillus subtilis ATCC 6051 at 100 ug/disk by paper disk agar plate method; assay type: functional, organism-based
In short: (§1)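 Paper disk-agar plate diffusion with 6 mm paper disks, each loaded with 100 µg of sample. Activity is read as the diameter of the zone of inhibition around the disk.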

[2] = tested on: Pseudomonas aeruginosa; assay: Antibacterial activity against Pseudomonas aeruginosa ATCC 10145 at 100 ug/disk by paper disk agar plate method; assay type: functional, organism-based; in short: as §1
[3] = tested on: Salmonella enterica subsp. enterica; assay: Antibacterial activity against Salmonella choleraesuis subsp. choleraesuis ATCC 14028 at 100 ug/disk by paper disk agar plate method; assay type: functional, organism-based
In short: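 Standard paper sensitivity disk-agar plate method with 6 mm disks. Read-out is the diameter of the inhibition zone around the disk.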

[4] = tested on: Candida albicans; assay: Antifungal activity against Candida albicans ATCC 14053 at 100 ug/disk by paper disk agar plate method; assay type: functional; in short: as §1
[5] = tested on: Staphylococcus aureus; assay: Antibacterial activity against Staphylococcus aureus ATCC 12600 at 100 ug/disk by paper disk agar plate method; assay type: functional, organism-based; in short: as §1
[6] = tested on: Escherichia coli; assay: Antibacterial activity against Escherichia coli ATCC 11775 at 100 ug/disk by paper disk agar plate method; assay type: functional, organism-based; in short: as §1
[7] = tested on: Carassius auratus; assay: Toxicity against Carassius auratus; assay type: organism-based; conditions: in vivo
In short: (§2)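 Single goldfish (Carassius auratus) per vessel in 50 mL distilled H2O, with sample dilutions added in 50 µL EtOH. Each fish is observed for 1 h. Samples and controls are run in duplicate.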

[8] = tested on: Carassius auratus; assay: Norcotic effect against Carassius auratus at 10 ug/mL after 1 hr; assay type: ADME, organism-based; conditions: in vivo; in short: as §2
[9] = tested on: Biomphalaria glabrata; assay: Molluscicidal activity against Biomphalaria glabrata at 10 mg/mL after 24 hrs; assay type: functional; conditions: read-out: LD50 (the source's name)
In short: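 Test snails: Biomphalaria glabrata. Sample stock solutions (10 mg/mL in EtOH) diluted in 10 mL distilled H2O. Snails observed after 24 h and scored dead when no heart beat was detected by dissecting light microscopy.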

[10] = Toxicity against Artemia salina after 24 hrs; assay type: organism-based; conditions: in vivo, read-out: LD50
In short: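 About 15 hatched Artemia salina in ca. 0.5 mL seawater per well with sample in 50 µL EtOH plus 4.5 mL artificial seawater (total ca. 5 mL), several concentrations, duplicate samples and controls. After 24 h at 28 °C, live and dead shrimp counted under dissecting light microscope.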

SMILES | Activity [1] | Activity [2] | Activity [3] | Activity [4] | Activity [5] | Activity [6] | Activity [7] | Activity [8] | LC50 [9] | LC50 at 24 h [10] | zone of inhibition at 100 µg/disc ([4]; read-out: IZ)
CCCCCCCCC[C@@]1(CO)CC[C@@H](C)C(=O)O1 | inactive | inactive | inactive | inactive | inactive | inactive |  |  |  |  | 
CCCCCCCCCCC[C@]1(CO)CCCC(=O)O1 [TANIKOLIDE] | inactive | inactive | inactive |  | inactive | inactive | Non-toxic | Toxic | 9 µg/mL (≈ 31.6 µM) | 3.6 µg/mL (≈ 12.7 µM) | 13 mm
